Experimental data taken from ChEMBL document CHEMBL4513216, “Probing the Open Global Health Chemical Diversity Library for Multistage-Active Starting Points for Next-Generation Antimalarials” (ACS Infect Dis, 2020).

Assay: Toxicity liver stage against HepG2, at 10uM
Assay type: cell-based
Parameters: test concentration 10 uM, cell line HepG2-A16-CD81EGFP
Details: human, HepG2-A16-CD81EGFP cells; read-out: INHIBITION
Method in brief: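 Uninfected HepG2-A16-CD81EGFP cells, 3 × 10^3 per well, 1536-well, plated on prespotted compound at 10 μM final, parasite-free screening media added to match infected plates; puromycin 10 μM positive, DMSO 0.5% negative; run in parallel with 48 h PbLuc assay at 37 °C, 5% CO2; viability by CellTiter-Glo luminescence, normalized to controls.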

Structure (SMILES) | cytotoxicity at 10 µM
CN(C)C(=O)c1cccnc1SCc1ccccc1C#N | 2.02%
COCC(O)CN1CCC(=O)N(Cc2ccccc2)Cc2ccccc21 (configuration not stated) | 1.19%
COCCn1ccc2c(C(=O)NC(C)C)cccc21 | 3.46%
COCCn1/c(=N/C(=O)C(C)C)sc2cc(Cl)ccc21 | -5.26%
O=S(=O)(NCCNc1ccc(-n2cccc2)nn1)c1cccs1 | -12.3%
CO[C@H]1CN(C(=O)c2ccc3c(c2)OCO3)[C@@H]2COC[C@H]12 | -142%
Cc1oncc1C(=O)N1CCC2(CCN(Cc3cccc(F)c3)C2=O)C1 (configuration not stated) | -142%
CC(C)NC(=O)N1CCN(C(=O)C2CCOCC2)CC2(CNC(=O)C2)C1 (configuration not stated) | 0.748%
CS(=O)(=O)N1Cc2nccn2CC(CN2CCCC2=O)C1 (configuration not stated) | 5.8%
COc1ccc(-c2cc(=O)n3c(n2)CCCCC3)cc1 | -14.1%
CC(=O)N1CCC2(CC1)C(=O)N(CC1CC1)c1ccccc12 | 11.2%
Nc1no[n+]([O-])c1C(=O)NCc1ccccn1 | -2.02%
COCCNCc1cc2ccc(C)c(C)c2[nH]c1=O | 5.13%
CN(C)CC(=O)N1CCCC1c1ccccn1 (configuration not stated) | 4.38%
CNc1cc(C2CN(Cc3cccnc3NC)CCO2)nc(C)n1 (configuration not stated) | 2.93%
CCCn1nc(C)c(C(=O)N[C@@H]2CC[C@@H](N3CCCC3)[C@@H]2O)c1C | -4.79%
Cc1cc(C)n(CC(=O)N2CCC(c3cc4cccnc4[nH]3)CC2)n1 | 16.8%
FC(F)(F)c1cc(C2CCNCC2)nc(-c2ccsc2)n1 | 8.6%
CCCC(=O)N1CCC(c2cc3cccnc3c(O)n2)CC1 | -3.63%
CC1(C2CCN(CC(N)=O)CC2)CN(Cc2ccccc2)C(=O)O1 (configuration not stated) | -23.4%
NC(=O)C1CCN(C(=O)CCn2c(C(F)(F)F)cc3cccnc32)CC1 | -23.7%
CN(C)CCN(C)C(=O)c1ccccc1-n1cc(CN(C)C)cn1 | -13.7%
O=C(c1cccnc1)N1CCC(c2nc(O)cc(-c3ccncc3)n2)C1 (configuration not stated) | -20.8%

Structure (SMILES) | cytotoxicity at 10 µM
O=C(Cn1ccnc1)N1C[C@@H]2CC[C@H](Oc3cccc(F)c3)[C@@H]2C1 | -18%
CCn1cc(CN2CCc3nc(-c4ccccn4)nc(O)c3C2)cn1 | -2.25%
Cc1nc(C)n(CC2CCCN2c2ccnc(-c3ccccc3)n2)n1 (configuration not stated) | 9.69%
CC(C(=O)N(C)Cc1ccc(Br)o1)n1cccn1 (configuration not stated) | 4.9%
CS(=O)(=O)NCc1ccc2c(c1)CCC2 | -1.9%
CC(OCC1CC1)C(=O)NCCC(=O)Nc1ccccn1 (configuration not stated) | -5.72%
Cc1nn(C)c2ncc(C(=O)N3CCNC(=O)C3)cc12 | -6.62%
CC(=O)NCCNC(=O)NCC1Cc2ccccc2O1 (configuration not stated) | -1.83%
FC(F)(F)c1csc(N2CCN(Cc3ccccn3)CC2)n1 | 4.25%
CC(O)CN1CCN(Cc2coc(-c3ccccc3)n2)CC1 (configuration not stated) | -5.93%
Cc1cc(C(=O)NCCC(=O)N2CCCc3ccccc32)no1 | 2.29%
COc1cc(CNC(=O)c2cc(S(C)(=O)=O)ccc2C)ccn1 | -1.65%
CN1CCN(C2CCN(Cc3ccc(Cl)cc3)CC2)C1=O | 7.9%
Cc1nnc2n1CCN(C(=O)C(C)Oc1ccc(C#N)cc1)C2 (configuration not stated) | -0.643%
CC(Cc1ccsc1)NC(=O)c1cc(N2CCNC2=O)ccc1F (configuration not stated) | -4.62%
CC(C)C(C(=O)NC1CC1)n1cnc2cc(F)c(F)cc21 (configuration not stated) | 15.3%
N#Cc1ncn(CCC(=O)Nc2ccc(F)c(F)c2)n1 | -147%
CCCc1nc(C)c(C(=O)Nc2cccc(C)n2)s1 | -40.8%
Cc1nc2ccc(C(=O)N3CCn4c(C)nnc4C3)cc2nc1C | -6.2%
Cc1ncncc1C(=O)N1CCCN(Cc2cnn(C(C)C)c2)CC1 | 0.814%
COc1ccc2c(c1)CCCN(C(C)C(=O)NC(N)=O)C2 (configuration not stated) | 8.66%
CCc1n[nH]c(C2CN(CCCOc3cccc(C)c3)CCO2)n1 (configuration not stated) | -15%
CCc1noc(CC)c1CC(=O)N1CCN(C(=O)C2CCCC2)CC1 | -4.78%

Structure (SMILES) | cytotoxicity at 10 µM
CC(C)OCCSCCn1nc2ccccn2c1=O | 3.36%
CC(C)N(C)C(=O)CSCc1ccc(S(=O)(=O)N(C)C)o1 | 19.1%
Clc1cnc(NCc2ccccc2N2CCOCC2)nc1 | -0.234%
Cn1ccnc1CNCCNc1ncc(Cl)cc1Cl | 0.321%
Cc1cc(C(C)NC(=O)c2ccc(O)nc2)c(C)o1 (configuration not stated) | -1.85%
COc1cc(CNc2cnn(CCN3CCOCC3)c2)cc(OC)c1 | -7.38%
CC1CCN(CC(O)CNc2ccccn2)CC1 (configuration not stated) | 11.4%
Cc1nc(C)n(CC2CCCCN2CC(=O)Nc2nncs2)n1 (configuration not stated) | 4.62%
CCc1noc(CNc2cc(F)ccc2OCC2CCCO2)n1 (configuration not stated) | -3.27%
CCOCC(O)CN1CCN(C(=O)c2ccnc(N(C)C)c2)CC1 (configuration not stated) | -3.47%
CN(Cc1ccc(F)cc1)C(=O)Cn1nc(-c2ccc(F)cc2)oc1=O | 8.68%
O=C(CCNC(=O)c1ccccc1)Nc1ccncc1 | -2.36%
CN(Cc1cnn(C)c1)C(=O)NC1CCC(O)CC1 (configuration not stated) | -14.7%
Cc1cc(NC(=O)N2CCN(c3nc(C)c(C)s3)CC2)no1 | 3.04%
O=C(NCC1CC2(CO1)CN(c1nncs1)C2)C1CCC1 (configuration not stated) | -103%
CN1CCN(S(=O)(=O)c2ccc(C(=O)N3CC[C@@H](O)C3)cc2)CC1=O | 2.7%
Cc1ccccc1SC1CCN(C(=O)C2CNCC(=O)N2)CC1 (configuration not stated) | -3.81%
CC(C)(O)CCc1cccc(C(=O)N2CCC[C@H]2CN2CCCC2)c1 | -1.13%
O=C(c1ccc(-n2cnnc2)cc1Cl)N1CCCC(O)(CO)CC1 (configuration not stated) | -3.59%
CN(Cc1ccsc1)C(=O)C1CCC(=O)N(Cc2ccccn2)C1 (configuration not stated) | 0.0228%
Cc1noc(-c2ccc(N(C)Cc3nccs3)nc2)n1 | 9%
CNCC(=O)NC1CC(C)(C)Cc2nc(C(C)(C)C)ncc21 (configuration not stated) | 10.2%
COc1nc2c(cc1C(=O)N1CCCC1c1ccccn1)CCC2 (configuration not stated) | -5.54%

Structure (SMILES) | cytotoxicity at 10 µM
O=C(CCN1CCOCC1)NC1CCCN(CC2CCCCC2)C1 (configuration not stated) | 1.64%
COc1ccc(CC2(CO)CCN(c3cc(C#N)ccn3)CC2)cc1 | 8.86%
COc1cccc(OC)c1-c1c[nH]c(C)n1 | -1.57%
CC(CO)NCc1csc2c1CCCC2 (configuration not stated) | -11.3%
Cc1nc(NCCSc2cnn[nH]2)c2c(C)noc2n1 | -3.21%
O[C@@]1(CNCC2(Cn3cccn3)CC2)CCCN2CCCC[C@@H]21 | 4.13%
COc1cccc2c(=O)n(Cc3nc(C)cc(O)n3)cnc12 | 9.49%
CN(Cc1n[nH]c(=O)n1Cc1ccccc1F)S(C)(=O)=O | -4.98%
CC(C)CCC(=O)N1CCCC2(CCN(Cc3ccccc3C#N)C2)C1 (configuration not stated) | 0.129%
CC1(c2ccccc2)CCC(=O)N(CCCN2CCOCC2)C1 (configuration not stated) | -18.1%
Cc1ccc2nc(C3CCCN3C(=O)c3cc(=O)[nH]c(=O)[nH]3)[nH]c2c1 (configuration not stated) | 18.7%
c1ccc(CCCN2CCCC(Nc3cnc4ccccc4n3)C2)cc1 (configuration not stated) | 1.34%
CCNC(=O)N1CCCC(C(=O)c2cccc(OC(C)C)c2)C1 (configuration not stated) | 8.62%
COc1cccc(CC2CN(C3CCN(C(C)=O)CC3)CCO2)c1 (configuration not stated) | -12.4%
O=C(CCc1cc2n(n1)CCCN(C(=O)c1cccnc1)C2)NC1CC1 | -7.38%
Cc1cccc2[nH]c(C3CCN(C(=O)c4ccnn4C)CC3)nc12 | -21.6%
COc1ccc(-c2ccnc3c2C(=O)CCC3)cc1 | 6.09%
COc1c(C2CCCN2C(=O)c2cccc(C)n2)c(C)nn1C (configuration not stated) | -7.52%
Cc1nc(CN(C)C2CCCN(c3ccccc3)C2)no1 (configuration not stated) | -6.9%
CC(Cn1cccn1)NCc1nc(-c2ccsc2)no1 (configuration not stated) | -8.42%
COc1ccc(C2=CCN(C(=O)C3CCCN(C(C)=O)C3)CC2)cc1 (configuration not stated) | -13.4%
O=C(NCCc1ccccn1)Nc1cc(C(F)(F)F)c[nH]c1=O | -6.78%
CCc1nc(C2CCCN2C(=O)CCc2c(C)noc2Cl)no1 (configuration not stated) | -7.07%

Structure (SMILES) | cytotoxicity at 10 µM
O=C(CCc1cccs1)N1CCCC1c1noc(C2CC2)n1 (configuration not stated) | -4.87%
Cc1ccc(O)c(C(=O)N2CCOCC2c2c(C)n[nH]c2C)c1 (configuration not stated) | -10.8%
Cc1nc(C)n(C2CCCN(C(=O)c3cncnc3C)C2)n1 (configuration not stated) | -2.48%
CC(=O)NCCCC(=O)NC(C)c1nnc2n1CCC2 (configuration not stated) | -10.3%
CN(C)c1ccc(C(=O)NCc2csc(Br)c2)cn1 | -4.97%
Cc1nc(CN2CCN(C(=O)c3sccc3C3CC3)CC2)oc1C | -15.2%
CCN1CCN(Cc2csc(C(C)C)n2)CC1 | -5.78%
COc1ccccc1C(O)CNC(=O)NCc1cccnc1OC (configuration not stated) | -4.48%
CC1(C)CN(C(CNC2=NCCN2)c2ccc(Cl)cc2)CCO1 (configuration not stated) | 8%
Fc1ccccc1CN(CCCn1ccnc1)CC1CCOC1 (configuration not stated) | 8.68%
O=C(CN1CCN(CC(O)C2CC2)CC1)NCc1ccc(F)cc1 (configuration not stated) | -0.084%
Cc1cccc(CN2CCC3(CC2)NC(=O)C[C@H]3c2cnn(C)c2)n1 | 4.53%
c1cnc(NC[C@@H]2CCC[C@@H]3CN(Cc4cc[nH]n4)C[C@@H]32)nc1 | -13.1%
COCC1CN(Cc2ccoc2)Cc2nn(CC3CC3)cc21 (configuration not stated) | -2.24%
O=C1[C@H]2CN(C3CCOCC3)C[C@H]2CN1Cc1cccc(F)c1 | -117%
Cc1noc(C)c1CN1CCC2(COCc3cnc(N(C)C)nc32)C1 (configuration not stated) | 9.93%
O=C(COC[C@H]1CC[C@H]2[C@H](CCN2c2ncccn2)O1)N1CCCC1 | -7.41%
O=C1CC(c2ccncc2)C2(CCN(Cc3ccc(F)cc3)CC2)N1 (configuration not stated) | 1.35%
O=C(Cc1cccs1)N1C[C@@H]2OCCN(CC3CCCO3)[C@@H]2C1 (some centres not stated) | -11%
CNC(=O)[C@H]1C[C@H]2CN(Cc3ccccc3)C[C@@H]1O2 | 8.84%
